Measurements as given in ChEMBL document CHEMBL2203264, “Optimization of imidazo[4,5-b]pyridine-based kinase inhibitors: identification of a dual FLT3/Aurora kinase inhibitor as an orally bioavailable preclinical development candidate for the treatment of acute myeloid leukemia” (J Med Chem, 2012).

Assays:
[1] = Metabolic stability in mouse liver microsomes assessed as parent compound metabolism after 30 mins by LC-MS analysis; format: ADME, Microsome; details: read-out: Drug metabolism
Procedure, shortened: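 Male CD1 mouse liver microsomes (1 mg/mL protein) incubated with 10 μM compound plus NADPH 1 mM, UDPGA 2.5 mM and MgCl2 3 mM in 10 mM PBS at 37 °C for 0 and 30 min. NADPH/UDPGA-free controls included. LC–MS quantitation of remaining compound; reported as percent parent metabolized after 30 min.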

[2] = Binding affinity to FLT3 ITD mutant
[3] = biological target: T1, Receptor-type tyrosine-protein kinase FLT3 (Homo sapiens, UniProt P36888)
T1 sequence (P36888 whole entry): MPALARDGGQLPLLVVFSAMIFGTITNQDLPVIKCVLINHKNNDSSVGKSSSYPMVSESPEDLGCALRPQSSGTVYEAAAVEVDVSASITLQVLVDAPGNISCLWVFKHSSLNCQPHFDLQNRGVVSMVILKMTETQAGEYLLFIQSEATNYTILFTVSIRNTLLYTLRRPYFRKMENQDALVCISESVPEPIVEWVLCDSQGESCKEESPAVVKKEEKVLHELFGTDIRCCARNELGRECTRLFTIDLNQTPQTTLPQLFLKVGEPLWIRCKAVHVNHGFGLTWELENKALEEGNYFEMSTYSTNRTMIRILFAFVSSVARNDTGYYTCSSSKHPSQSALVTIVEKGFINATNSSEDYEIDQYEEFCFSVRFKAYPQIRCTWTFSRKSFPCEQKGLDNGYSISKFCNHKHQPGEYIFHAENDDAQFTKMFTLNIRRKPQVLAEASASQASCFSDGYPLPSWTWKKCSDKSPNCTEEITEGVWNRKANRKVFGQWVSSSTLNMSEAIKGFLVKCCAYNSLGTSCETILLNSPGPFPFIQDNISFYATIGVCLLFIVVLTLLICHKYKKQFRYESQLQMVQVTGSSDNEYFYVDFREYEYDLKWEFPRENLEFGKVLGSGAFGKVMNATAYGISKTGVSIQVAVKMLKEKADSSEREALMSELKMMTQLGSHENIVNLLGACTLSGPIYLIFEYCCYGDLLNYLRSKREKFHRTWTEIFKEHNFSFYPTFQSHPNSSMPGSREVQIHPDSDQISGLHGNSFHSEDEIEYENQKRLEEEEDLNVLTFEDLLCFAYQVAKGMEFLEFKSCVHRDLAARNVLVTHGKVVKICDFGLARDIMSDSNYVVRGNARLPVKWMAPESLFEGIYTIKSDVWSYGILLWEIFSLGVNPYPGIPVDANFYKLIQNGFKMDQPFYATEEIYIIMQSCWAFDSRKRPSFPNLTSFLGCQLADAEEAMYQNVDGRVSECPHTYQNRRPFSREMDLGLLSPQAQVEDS

[4] = biological target: Voltage-gated inwardly rectifying potassium channel KCNH2 (Homo sapiens, UniProt Q12809); assay: Inhibition of human ERG by cell-based electrophysiology assay
Aurora kinase A = biological target: T2, Aurora kinase A (Homo sapiens, UniProt O14965); assay: Inhibition of GST-tagged human Aurora A kinase expressed in baculovirus system
T2 sequence (O14965 whole entry): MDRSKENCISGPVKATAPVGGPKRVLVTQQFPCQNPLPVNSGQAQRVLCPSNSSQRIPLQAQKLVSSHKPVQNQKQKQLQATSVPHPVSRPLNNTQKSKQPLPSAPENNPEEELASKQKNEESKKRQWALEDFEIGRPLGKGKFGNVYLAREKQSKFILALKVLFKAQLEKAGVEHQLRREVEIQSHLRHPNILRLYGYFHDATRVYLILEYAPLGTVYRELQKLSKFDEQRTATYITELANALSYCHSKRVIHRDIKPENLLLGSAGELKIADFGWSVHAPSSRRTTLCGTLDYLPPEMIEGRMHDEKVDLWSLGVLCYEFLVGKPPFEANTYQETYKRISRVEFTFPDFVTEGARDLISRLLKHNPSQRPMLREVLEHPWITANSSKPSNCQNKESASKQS

[5] = Metabolic stability in human liver microsomes assessed as parent compound metabolism after 30 mins by LC-MS analysis; format: ADME, Microsome; details: read-out: Drug metabolism
Procedure, shortened: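 Test compound at 10 μM with pooled mixed-gender human liver microsomes (1 mg/mL protein), NADPH 1 mM, UDPGA 2.5 mM and MgCl2 3 mM in 10 mM PBS at 37 °C for 0 and 30 min. Controls omit NADPH/UDPGA. Compound remaining measured by LC–MS; reported as percent of parent metabolized at 30 min.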

SW-620 = assay: cells; details: Homo sapiens, SW-620, 72 h
hERG (KCNH2) = hERG (KCNH2) (Homo sapiens, UniProt Q12809); assay: Inhibition of human ERG at 10 uM by cell-based electrophysiology assay
Sequence of hERG (KCNH2) (Q12809 whole entry): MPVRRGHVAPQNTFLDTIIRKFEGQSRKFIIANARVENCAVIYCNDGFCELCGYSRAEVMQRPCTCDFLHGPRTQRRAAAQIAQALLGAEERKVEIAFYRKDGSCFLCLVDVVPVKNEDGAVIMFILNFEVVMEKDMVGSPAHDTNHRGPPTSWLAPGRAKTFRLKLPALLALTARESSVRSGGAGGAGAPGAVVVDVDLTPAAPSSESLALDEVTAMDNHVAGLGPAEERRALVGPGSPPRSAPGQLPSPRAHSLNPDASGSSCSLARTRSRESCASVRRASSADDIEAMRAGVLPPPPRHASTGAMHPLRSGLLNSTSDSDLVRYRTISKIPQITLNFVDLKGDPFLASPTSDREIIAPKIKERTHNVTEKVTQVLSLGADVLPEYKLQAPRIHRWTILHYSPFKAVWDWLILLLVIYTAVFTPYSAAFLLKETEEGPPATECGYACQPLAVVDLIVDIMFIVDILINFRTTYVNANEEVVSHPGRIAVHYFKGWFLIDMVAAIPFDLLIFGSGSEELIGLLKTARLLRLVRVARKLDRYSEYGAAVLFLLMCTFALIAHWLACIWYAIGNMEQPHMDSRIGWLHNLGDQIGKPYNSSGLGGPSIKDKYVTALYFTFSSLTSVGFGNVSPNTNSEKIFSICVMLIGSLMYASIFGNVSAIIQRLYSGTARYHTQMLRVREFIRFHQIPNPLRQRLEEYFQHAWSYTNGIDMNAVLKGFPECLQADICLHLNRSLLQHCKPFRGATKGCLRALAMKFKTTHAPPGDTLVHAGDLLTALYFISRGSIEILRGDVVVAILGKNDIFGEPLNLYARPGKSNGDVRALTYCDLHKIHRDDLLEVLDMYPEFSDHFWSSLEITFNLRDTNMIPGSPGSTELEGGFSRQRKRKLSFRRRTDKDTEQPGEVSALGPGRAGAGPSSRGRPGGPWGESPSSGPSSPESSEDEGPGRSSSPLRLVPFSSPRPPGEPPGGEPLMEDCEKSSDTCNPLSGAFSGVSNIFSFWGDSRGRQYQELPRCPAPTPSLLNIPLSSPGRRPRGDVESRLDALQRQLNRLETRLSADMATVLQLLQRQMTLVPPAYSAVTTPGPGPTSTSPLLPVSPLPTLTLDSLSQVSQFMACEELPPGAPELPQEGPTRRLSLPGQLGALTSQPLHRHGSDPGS

Sequence of Voltage-gated inwardly rectifying potassium channel KCNH2 (Q12809 whole entry): as above

SMILES	metabolised at 0.5 h [1] [%]	Kd [2] [nM]	Kd [3] [nM]	IC50 [4] [nM]	IC50 (Aurora kinase A) [nM]	metabolised at 0.5 h [5] [%]	GI50 (SW-620) [nM]	inhibition at 10 µM (hERG (KCNH2)) [%]
Cc1cc(CN2CCN(c3c(Cl)cnc4[nH]c(-c5cn(C)nc5C)nc34)CC2)no1	48	10	2.4	6300	13	38	597	
Cc1nn(C)cc1-c1nc2ncc(Cl)c(N3CCN(Cc4cnccn4)CC3)c2[nH]1	99				27	76	1090	23
Cc1cc(CN2CCN(c3c(Cl)cnc4[nH]c(-c5ccc(N6CCN(C)CC6)cc5F)nc34)CC2)no1	65				87	99	7500	81
Cc1cc(CN2CCN(c3c(Br)cnc4nc(-c5nc(C)oc5C)[nH]c34)CC2)no1					2200		4570	
Cc1nn(C)cc1-c1nc2ncc(Cl)c(N3CCN(Cc4nonc4C)CC3)c2[nH]1	91				6	54	250	50
Cc1cc(CN2CCN(c3c(Br)cnc4[nH]c(-c5cncn5C)nc34)CC2)no1		62	14		15		2180	
Cc1cc(CN2CCN(c3c(Cl)cnc4[nH]c(-c5cnn(CC(F)F)c5)nc34)CC2)no1	12				45	0	1600	82
COCCN1CCN(c2ccc(-c3nc4ncc(Br)c(N5CCN(Cc6cc(C)on6)CC5)c4[nH]3)cc2)CC1	66				12	69	1000	54
Cc1nn(C)cc1-c1nc2c(N3CCN(Cc4ncn(C)n4)CC3)c(Cl)cnc2[nH]1	97				93	24	3140	14
Cc1cc(CN2CCN(c3c(Br)cnc4[nH]c(-c5ccc(N6CCOCC6)cc5)nc34)CC2)no1	50				7	99	860	
Cc1cc(CN2CCN(c3c(Cl)cnc4nc(-c5cc(C)on5)[nH]c34)CC2)no1					434		1150	
CCN1CCN(c2ccc(-c3nc4c(N5CCN(Cc6cc(C)on6)CC5)c(Cl)cnc4[nH]3)cc2)CC1	37				6	72	461	68
Cc1cc(CN2CCN(c3c(Br)cnc4nc(-c5ccc(N6CCN(C)CC6)cc5)[nH]c34)CC2)no1	36	4.9	1.2			86		75
Cc1cc(CN2CCN(c3c(Cl)cnc4nc(-c5ccc(N6CCN(C)CC6)c(F)c5)[nH]c34)CC2)no1	20				11	68	380	37
Cc1cc(CN2CCN(c3c(Cl)cnc4[nH]c(-c5cccc(N6CCN(C)CC6)c5)nc34)CC2)no1	40	26	5.4	9500	26	24	667	
Cc1cc(CN2CCN(c3c(Cl)cnc4[nH]c(-c5cccc(OCCN(C)C)c5)nc34)CC2)no1	23				130	18	850	88

SMILES	metabolised at 0.5 h [1] [%]	Kd [2] [nM]	Kd [3] [nM]	IC50 [4] [nM]	IC50 (Aurora kinase A) [nM]	metabolised at 0.5 h [5] [%]	GI50 (SW-620) [nM]	inhibition at 10 µM (hERG (KCNH2)) [%]
Cc1cc(CN2CCN(c3c(Cl)cnc4nc(-c5ccc(N6CCN(C)CC6)cc5)[nH]c34)CC2)no1	25					89	570	
Cc1cc(CN2CCN(c3c(Cl)cnc4nc(-c5ccn(C)n5)[nH]c34)CC2)no1					118		2600	
Cc1cc(CN2CCN(c3c(Br)cnc4nc(-c5csnn5)[nH]c34)CC2)no1					600		20000	
Cc1cc(CN2CCN(c3c(Cl)cnc4[nH]c(-c5cnn(C)c5)nc34)CC2)no1		66	12		45		1800	
Cc1cc(CN2CCN(c3c(Cl)cnc4nc(-c5cccc(CN(C)C)c5)[nH]c34)CC2)no1	29				54	36	840	85
Cc1cc(CN2CCN(c3c(Cl)cnc4nc(-c5nccn5C)[nH]c34)CC2)no1					564		16300	
Cc1cc(CN2CCN(c3c(Cl)cnc4[nH]c(-c5ccoc5)nc34)CC2)no1					68		6500	
Cc1nn(C)cc1-c1nc2c(N3CCN(Cc4cncnc4)CC3)c(Cl)cnc2[nH]1	78	15	5.9		22	50	950	32
Cc1cc(CN2CCN(c3c(Cl)cnc4nc(-c5cccc(CN6CCOCC6)c5)[nH]c34)CC2)no1	69				47	71	113	15
Cc1cc(CN2CCN(c3c(Cl)cnc4[nH]c(-c5cnn(C(C)C)c5)nc34)CC2)no1	30				35	17	2220	71
Cc1cc(CN2CCN(c3c(Cl)cnc4[nH]c(-c5cn(C)nc5C5CC5)nc34)CC2)no1	80				4	64		
Cc1cc(CN2CCN(c3c(Cl)cnc4nc(-c5ccnn5C)[nH]c34)CC2)no1					147		3190	
CCn1cc(-c2nc3ncc(Cl)c(N4CCN(Cc5cc(C)on5)CC4)c3[nH]2)cn1	16				41	22	2180	51
Cc1nn(C)cc1-c1nc2c(N3CCN(Cc4ncon4)CC3)c(Cl)cnc2[nH]1	67					22		
Cc1nc(CN2CCN(c3c(Cl)cnc4[nH]c(-c5cn(C)nc5C)nc34)CC2)no1	58					20		
CC(=O)N1CCN(c2ccc(-c3nc4ncc(Br)c(N5CCN(Cc6cc(C)on6)CC5)c4[nH]3)cc2)CC1	25				9	94	758	92
